Only a selection was taken, and hits are over-represented in it overall.
T cruzi intra: inhibitors of intracellular Trypanosoma cruzi, primary screen, cell-based, plate reader, single point, set 2 | 22,000 compounds, 4.9% hits | intracellular Trypanosoma cruzi in host cells | activity score (inhibition), % at 5.01 µM; in the data active = activity score above about 55%; inconclusive = no clear call, values can overlap the other calls;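 note: parasites and compound incubated about four days before reading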
A1 apoptosis 2: A1 inhibitors via caspase activation, primary screen, cell-based, luminescence, HTS, two replicates; MEF A1-2A-BIM cells, caspase-Glo luminescence, 3 h; percent of clofoctol response, DMSO zero; caspase activation, % (test concentration not listed); 24,000 tested, under 10 active; AID 2465, 2010; in the data active = caspase activation above about 5.9%; inconclusive = no clear call, values can overlap the other calls; inactive = below about 2.2%
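System: mouse embryonic fibroblasts co-expressing A1 and BIM (A1-2A-BIM), primed for A1 dependence; amount: 2500 cells/well; doses: 50 nL pinned compound; schedule: cells settled overnight, compound exposure 3 h at 37 °C, 5% CO2; detection: Caspase-Glo 3/7 luminescence, 1 h at room temperature; read-out: Caspase-3/7 activation, seen as rise in luminescence signal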
INS-1E ATP HTS: protection of INS-1E cells from cytokine death, primary screen, ATP luminescence, single point. INS-1E cytokine-induced death, 48 h; normalised: neutral wells 0, positive control 100. protection from cytokine-induced ATP loss, % at 10 µM. 20,000 compounds, 0.1% hits;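 active = mean replicate protection from cytokine-induced ATP loss at least 50% and at least 75% of replicates each reaching 50%; inconclusive = meets only one of the two criteria, mean or replicate share; inactive = fails both the mean and replicate share criteria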
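Material: INS-1E rat cells; Quantity: 8000 cells/well; Buffer or medium: phenol-red-free RPMI with 5% fetal bovine serum; Probe or stimulus: cytokine cocktail of IFN-γ, TNF-α and IL-1β; Compound dosing: single test concentration per compound, delivered by pin transfer; Incubation: 48 h co-treatment, 10 min post-lysis read; Signal: CellTiter-Glo luminescence.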
Of the large screens only hits and unclear results are named; the others gave an inactive call.

COc1ccc([Si](C)(C)[C@H]2[C@H](CCn3cc([C@H](O)c4ccccc4)nn3)O[C@@]3(C(=O)N(Cc4ccc(N5CCOC5=O)cc4)c4ccccc43)[C@@H]2C)cc1	none (no result: T cruzi intra, INS-1E ATP HTS)
C[C@H]1CN([C@@H](C)CO)C(=O)c2cccc(NC(=O)c3ccncc3)c2O[C@@H]1CN(C)Cc1ccc(Oc2ccccc2)cc1	T cruzi intra 78.2
N#Cc1ccc(/C=N/NC(=O)CCCCCCC(=O)NO)cc1	none (no result: T cruzi intra, INS-1E ATP HTS)
O=C(N/N=C/c1ccc([N+](=O)[O-])c(O)c1)c1ccccc1O	none (no result: A1 apoptosis 2)
Cc1noc(C)c1S(=O)(=O)Nc1ccc2c(c1)CC(=O)N([C@@H](C)CO)C[C@@H](C)[C@@H](CN(C)Cc1ccc(Cl)c(Cl)c1)O2	T cruzi intra 61 (no result: A1 apoptosis 2)
CO[C@H]1O[C@H](CO)[C@@H](OC(=O)Nc2ccccc2)[C@H](OC(=O)Nc2ccccc2)[C@@H]1OC(=O)Nc1ccccc1	none (no result: T cruzi intra, INS-1E ATP HTS)
C[C@H](CO)N1C[C@H](C)[C@@H](CN(C)Cc2ccc(-c3ccccc3)cc2)Oc2ccc(NC(=O)Nc3ccc(F)cc3)cc2C1=O	none
O=C(O)CCCCCCC(=O)N/N=C/c1ccco1	none
C[C@@H]1CN([C@H](C)CO)C(=O)Cc2cc(NC(=O)Nc3ccc(C(F)(F)F)cc3)ccc2O[C@@H]1CN(C)S(=O)(=O)c1cccs1	T cruzi intra 65.7 (no result: A1 apoptosis 2)
C[C@H]1CN([C@@H](C)CO)C(=O)Cc2cc(NS(=O)(=O)c3ccc(Cl)cc3)ccc2O[C@H]1CN(C)CC1CCCCC1	T cruzi intra 73
Cc1ccc(S(=O)(=O)Nc2ccc3c(c2)C(=O)N([C@@H](C)CO)C[C@H](C)[C@@H](CN(C)Cc2ccc(C(F)(F)F)cc2)O3)cc1	T cruzi intra 65 (no result: A1 apoptosis 2, INS-1E ATP HTS)
C[C@@H]1CCCCO[C@H](CN(C)Cc2ccc(Cl)c(Cl)c2)[C@@H](C)CN([C@@H](C)CO)C(=O)c2cc(NS(=O)(=O)c3ccc(Cl)cc3)ccc2O1	none (no result: T cruzi intra, INS-1E ATP HTS)
C[C@@H]1CCCCO[C@H](CN(C)Cc2ccc3c(c2)OCO3)[C@@H](C)CN([C@H](C)CO)C(=O)c2cc(NC(=O)Nc3ccc(C(F)(F)F)cc3)ccc2O1	T cruzi intra 78
C[C@H]1CN([C@@H](C)CO)C(=O)c2cccc(NC(=O)c3nc4ccccc4s3)c2O[C@@H]1CN(C)S(=O)(=O)c1cccs1	none
COC(=O)C1=C/C(C)=C\C(C)N(Cc2ccc(OC)cc2)/C=C\1C(=O)OC (stereo not given)	none (no result: T cruzi intra, INS-1E ATP HTS)
C[C@@H]1CCCCO[C@H](CN(C)Cc2ccc(Cl)c(Cl)c2)[C@H](C)CN([C@@H](C)CO)C(=O)c2cc(NC(=O)Nc3ccc4c(c3)OCO4)ccc2O1	none (no result: T cruzi intra, INS-1E ATP HTS)
Cc1ccc(S(=O)(=O)N(C)C[C@@H]2Oc3c(NC(=O)Nc4cccc5ccccc45)cccc3C(=O)N([C@@H](C)CO)C[C@H]2C)cc1	INS-1E ATP HTS 62
COc1ccc(S(=O)(=O)N(C)C[C@H]2Oc3ccc(NS(=O)(=O)c4ccc(Cl)cc4)cc3CC(=O)N([C@H](C)CO)C[C@@H]2C)cc1	none (no result: T cruzi intra, INS-1E ATP HTS)
C[C@H](CO)N1C[C@H](C)[C@@H](CN(C)CC2CCCCC2)Oc2ccc(NS(=O)(=O)c3ccc(Cl)cc3)cc2CC1=O	none (no result: T cruzi intra, INS-1E ATP HTS)
COc1ccc([C@@H]2C=C(C(=O)NCc3ccccc3)O[C@H](OCc3ccc(CO)cc3)C2)cc1	none (no result: T cruzi intra, INS-1E ATP HTS)
C[C@@H]1CN([C@H](C)CO)C(=O)c2cccc(NC(=O)c3ccncc3)c2O[C@H]1CN(C)Cc1ccc(Oc2ccccc2)cc1	T cruzi intra 84.6
C=CCNC(=O)[C@@H]1[C@H]2C(=O)O[C@H](c3ccccc3)[C@H](c3ccccc3)N2[C@H](c2ccc(O)cc2)[C@@]12C(=O)Nc1ccc(C#Cc3ccc(OC)cc3)cc12	none (no result: T cruzi intra, INS-1E ATP HTS)
O=C(N/N=C/c1cc(Br)cc([N+](=O)[O-])c1O)c1ccccn1	none
COc1ccc(NC(=O)Nc2cccc3c2O[C@@H](CN(C)Cc2ccc(C(=O)Nc4ccccc4N)cc2)[C@@H](C)CN([C@@H](C)CO)C3=O)cc1	none
Cc1ccc(S(=O)(=O)Nc2ccc3c(c2)C(=O)N([C@H](C)CO)C[C@H](C)[C@H](CN(C)C(=O)Nc2ccc(C(F)(F)F)cc2)OCCCC[C@@H](C)O3)cc1	T cruzi intra 63
O=C(N/N=C/c1ccc(OCc2ccccc2)cc1O)c1ccccn1	none (no result: T cruzi intra, INS-1E ATP HTS)
C[C@@H]1CN([C@@H](C)CO)C(=O)Cc2cc(NS(=O)(=O)c3ccc(Cl)cc3)ccc2O[C@@H]1CN(C)Cc1ccc(-c2ccccc2)cc1	none (no result: A1 apoptosis 2)
